Assay results published in ChEMBL document CHEMBL2429818, “Recognition of HIV-TAR RNA using neomycin-benzimidazole conjugates” (Bioorg Med Chem Lett, 2013).
Activity calls are given as the source filed them. The rule behind the calls is not given here.

Legend:
Nucleic Acid [1] = assay: Thermal stabilization of HIV TAR RNA assessed as change in melting temperature at 1:1 ligand to RNA ratio by UV-vis spectrophotometric analysis; format: nucleic-acid assay; conditions: Human immunodeficiency virus
Nucleic Acid [2] = assay: Displacement of fluorescein and rhodamine-labeled TAT peptide from HIV TAR RNA by FRET assay; format: nucleic-acid assay, Human immunodeficiency virus
Method in brief: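 Tat peptide carrying fluorescein/rhodamine FRET pair mixed 1:1 with TAR RNA (100 nM each) in 50 mM Tris, 20 mM KCl, pH 7.4. Complex titrated with ligand until fluorescence stopped changing; displacement read as loss of fluorescein emission. Isotherm fitted to a dose-response curve to give IC50, the level displacing 50% of bound peptide.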

Nucleic Acid [3] = assay: Displacement of ethidium bromide from HIV TAR RNA by fluorescent intercalator displacement assay; format: nucleic-acid assay, Human immunodeficiency virus
Method in brief: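 TAR RNA prebound with ethidium bromide, then titrated successively with ligand to displace the intercalator. The resulting binding isotherm was analysed for DC50, the ligand concentration displacing 50% of bound dye.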

Nucleic Acid [4] = assay: Binding affinity to HIV TAR RNA at 1.6 equiv after 5 mins by circular dichroism analysis; format: nucleic-acid assay; conditions: Human immunodeficiency virus
Method in brief: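 TAR RNA titrated serially with ligand in small increments; after each addition the complex was stirred and equilibrated 5 min before recording the CD spectrum (average of three scans). Buffer 10 mM sodium cacodylate, 0.5 mM EDTA, 100 mM KCl, pH 6.8, at 20 °C.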

[5] = Displacement of fluorescein-labeled REV peptide from HIV RRE RNA after 1 hr by fluorescence polarization assay; design: species or system Human immunodeficiency virus

| ΔTm (Nucleic Acid [1]) | IC50 (Nucleic Acid [2]) | DC50 (Nucleic Acid [3]) | Activity (Nucleic Acid [4]) | IC50 [5] | SMILES |
| --- | --- | --- | --- | --- | --- |
| 1 °C |  |  |  |  | C#CCOc1ccc(-c2nc3ccc(N4CCN(C)CC4)cc3[nH]2)cc1 |
| 5.4 °C | 949 nM | 81 nM |  |  | CN1CCN(c2ccc3nc(-c4ccc(OCCn5cc(CCCCCCc6cn(C[C@H]7O[C@@H](O[C@@H]8[C@@H](O)[C@H](N)C[C@H](N)[C@H]8O[C@H]8O[C@H](CN)[C@@H](O)[C@H](O)[C@H]8N)[C@H](O)[C@@H]7O[C@H]7O[C@@H](CN)[C@@H](O)[C@H](O)[C@H]7N)nn6)nn5)cc4)[nH]c3c2)CC1 |
| 3.4 °C | 337 nM | 83 nM |  |  | CN1CCN(c2ccc3nc(-c4ccc(OCCn5cc(CCc6cn(C[C@H]7O[C@@H](O[C@@H]8[C@@H](O)[C@H](N)C[C@H](N)[C@H]8O[C@H]8O[C@H](CN)[C@@H](O)[C@H](O)[C@H]8N)[C@H](O)[C@@H]7O[C@H]7O[C@@H](CN)[C@@H](O)[C@H](O)[C@H]7N)nn6)nn5)cc4)[nH]c3c2)CC1 |
| 3 °C | 1280 nM | 78 nM |  |  | CN1CCN(c2ccc3nc(-c4ccc(OCCn5cc(COCc6cn(C[C@H]7O[C@@H](O[C@@H]8[C@@H](O)[C@H](N)C[C@H](N)[C@H]8O[C@H]8O[C@H](CN)[C@@H](O)[C@H](O)[C@H]8N)[C@H](O)[C@@H]7O[C@H]7O[C@@H](CN)[C@@H](O)[C@H](O)[C@H]7N)nn6)nn5)cc4)[nH]c3c2)CC1 |
| 2.1 °C | 851 nM | 150 nM |  |  | CN1CCN(c2ccc3nc(-c4ccc(OCc5cn(CCCCCn6cc(CCCCc7cn(C[C@H]8O[C@@H](O[C@@H]9[C@@H](O)[C@H](N)C[C@H](N)[C@H]9O[C@H]9O[C@H](CN)[C@@H](O)[C@H](O)[C@H]9N)[C@H](O)[C@@H]8O[C@H]8O[C@@H](CN)[C@@H](O)[C@H](O)[C@H]8N)nn7)nn6)nn5)cc4)[nH]c3c2)CC1 |
| 4 °C | 1380 nM | 180 nM |  |  | CN1CCN(c2ccc3nc(-c4ccc(OCc5cn(CCCCCCCCCCn6cc(CCCCc7cn(C[C@H]8O[C@@H](O[C@@H]9[C@@H](O)[C@H](N)C[C@H](N)[C@H]9O[C@H]9O[C@H](CN)[C@@H](O)[C@H](O)[C@H]9N)[C@H](O)[C@@H]8O[C@H]8O[C@@H](CN)[C@@H](O)[C@H](O)[C@H]8N)nn7)nn6)nn5)cc4)[nH]c3c2)CC1 |
| 3.8 °C | 1370 nM | 200 nM |  |  | CN1CCN(c2ccc3nc(-c4ccc(OCc5cn(CCCCCCn6cc(CCCCc7cn(C[C@H]8O[C@@H](O[C@@H]9[C@@H](O)[C@H](N)C[C@H](N)[C@H]9O[C@H]9O[C@H](CN)[C@@H](O)[C@H](O)[C@H]9N)[C@H](O)[C@@H]8O[C@H]8O[C@@H](CN)[C@@H](O)[C@H](O)[C@H]8N)nn7)nn6)nn5)cc4)[nH]c3c2)CC1 |
| 4.1 °C | 507 nM | 140 nM |  |  | CN1CCN(c2ccc3nc(-c4ccc(OCCn5cc(CCCc6cn(C[C@H]7O[C@@H](O[C@@H]8[C@@H](O)[C@H](N)C[C@H](N)[C@H]8O[C@H]8O[C@H](CN)[C@@H](O)[C@H](O)[C@H]8N)[C@H](O)[C@@H]7O[C@H]7O[C@@H](CN)[C@@H](O)[C@H](O)[C@H]7N)nn6)nn5)cc4)[nH]c3c2)CC1 |
| 2.5 °C | 411 nM | 184 nM |  |  | CN1CCN(c2ccc3nc(-c4ccc(OCc5cn(Cn6cc(CCCCc7cn(C[C@H]8O[C@@H](O[C@@H]9[C@@H](O)[C@H](N)C[C@H](N)[C@H]9O[C@H]9O[C@H](CN)[C@@H](O)[C@H](O)[C@H]9N)[C@H](O)[C@@H]8O[C@H]8O[C@@H](CN)[C@@H](O)[C@H](O)[C@H]8N)nn7)nn6)nn5)cc4)[nH]c3c2)CC1 |
| 2 °C | 1470 nM |  |  |  | NC[C@@H]1O[C@H](O[C@H]2[C@@H](O)[C@H](O[C@@H]3[C@@H](O)[C@H](N)C[C@H](N)[C@H]3O[C@H]3O[C@H](CN)[C@@H](O)[C@H](O)[C@H]3N)O[C@@H]2CO)[C@H](N)[C@@H](O)[C@@H]1O [FRAMYCETIN] |
| 5.6 °C | 272 nM | 33 nM | Active | 768 nM | CN1CCN(c2ccc3nc(-c4ccc(OCc5cn(C[C@H]6O[C@@H](O[C@@H]7[C@@H](O)[C@H](N)C[C@H](N)[C@H]7O[C@H]7O[C@H](CN)[C@@H](O)[C@H](O)[C@H]7N)[C@H](O)[C@@H]6O[C@H]6O[C@@H](CN)[C@@H](O)[C@H](O)[C@H]6N)nn5)cc4)[nH]c3c2)CC1 |
| 3 °C | 379 nM | 180 nM |  |  | CN1CCN(c2ccc3nc(-c4ccc(OCCn5cc(-c6ccc(-c7cn(C[C@H]8O[C@@H](O[C@@H]9[C@@H](O)[C@H](N)C[C@H](N)[C@H]9O[C@H]9O[C@H](CN)[C@@H](O)[C@H](O)[C@H]9N)[C@H](O)[C@@H]8O[C@H]8O[C@@H](CN)[C@@H](O)[C@H](O)[C@H]8N)nn7)cc6)nn5)cc4)[nH]c3c2)CC1 |
